Shown are actives, neighbours in structure and some others; about 1.5% of the full set was active somewhere.
p97 ATPase inh = inhibitors of human p97 ATPase; AID 1481; recombinant p97 ATPase, Kinase-Glo ATP luminescence, 3 h; inhibition, % at 8 µM; actives 0.42% (n = 220,000); in the data active = inhibition above about 15%;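 also: 0% = DMSO vehicle and 100% = wells lacking enzyme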
PP1 counter = blocks human PP1-alpha phosphatase, a PP5 counter-screen; P62136; actives 0.9% (n = 320,000); inhibition, % at 6.7 µM; purified PP1alpha, OMFP fluorescence;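 active = inhibition above the mean inhibition of all tested compounds plus 3 SD, computed separately for each screening campaign, cut at about 15% in these data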
Target sequence (P62136 whole entry, looked up): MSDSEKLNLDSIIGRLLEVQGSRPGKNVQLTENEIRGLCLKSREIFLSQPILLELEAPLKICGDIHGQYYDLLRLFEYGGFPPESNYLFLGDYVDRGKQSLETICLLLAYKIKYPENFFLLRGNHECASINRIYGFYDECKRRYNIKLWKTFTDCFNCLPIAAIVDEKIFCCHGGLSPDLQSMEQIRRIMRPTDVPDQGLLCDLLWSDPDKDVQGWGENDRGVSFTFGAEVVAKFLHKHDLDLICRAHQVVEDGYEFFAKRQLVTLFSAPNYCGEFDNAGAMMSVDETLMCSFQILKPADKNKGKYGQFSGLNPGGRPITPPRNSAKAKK
RBBP9 inhibitor = human RBBP9 hydrolase inhibition; recombinant RBBP9, FP-Rh probe fluorescence polarization; inhibition, % at 7.94 µM; actives 0.2% (n = 220,000); AID 1515;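 active = inhibition above the campaign mean of all tested compounds plus 3 SD, cut at about 14% in these data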;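 also: plate controls were DMSO wells with RBBP9 for no effect and wells lacking RBBP9 protein for full effect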
Target sequence (O75884 whole entry, looked up): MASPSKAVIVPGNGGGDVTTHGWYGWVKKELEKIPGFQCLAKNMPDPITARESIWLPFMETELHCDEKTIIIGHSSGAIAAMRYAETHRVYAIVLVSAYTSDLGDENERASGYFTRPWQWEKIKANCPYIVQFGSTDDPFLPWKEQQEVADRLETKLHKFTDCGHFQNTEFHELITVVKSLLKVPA
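Assay system: recombinant human RBBP9; Reagent: Serine-hydrolase probe FP-Rh, 375 nM pre-mixing; Doses: 7.94 µM single dose, 0.794% DMSO; Incubation: 30 min then 45 min, 25 °C; Detection: fluorescence polarization (mP), excitation 525 nm, emission 598 nm; Evaluation: percent inhibition from mP, scaled between DMSO and no-protein wells.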
PKD1 kinase inh = PKD1 (human) kinase inhibition. PKD1 kinase fluorescence polarization assay. inhibition, % (test concentration not listed). actives 0.056% (n = 200,000). AID 797; in the data active = inhibition above about 50%
Hsp70 act = Hsp70 transcriptional activation, primary screen; activation, % at 10 µM; AID 1203; HeLa Hsp70 promoter luciferase reporter, luminescence; scaled: vehicle 0, proteasome-inhibitor control 100%; actives 0.04% (n = 200,000);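 active = activation above the mean across all tested compounds plus 3 SD, cutoff set per campaign, cut at about 5.5% in these data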;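 also: 100% = MG132 at 30 µM as the positive control and 0% = DMSO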
PP5 inh = blocks human protein phosphatase 5 activity | P53041 | purified PP5c, OMFP substrate fluorescence | inhibition, % at 6.7 µM | actives 0.18% (n = 320,000) | AID 1987;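 active = inhibition above the campaign's mean inhibition across all tested compounds plus 3 SD, cut at about 9.5% in these data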;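 also: 0% = DMSO only and 100% = 100 µM cantharidin control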
PP1 inh confirm = confirmation of human PP1 phosphatase inhibitors; AID 2358; shares compounds with PP1 counter; inhibition, % at 6.7 µM; actives 52% (n = 1,900); purified PP1alpha, OMFP substrate fluorescence;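 active = mean PP1 inhibition above a set limit taken from the earlier primary screen, cut at about 15% in these data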
PP5 counter = inhibits human PP5 phosphatase in PP1 counter-screen; shares compounds with PP1 counter; purified PP5c, OMFP fluorescence; inhibition, % at 6.7 µM; actives 4% (n = 1,900);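 active = mean PP5 inhibition over triplicate wells above about 9.5% taken from the earlier PP1 screen, limit read from the data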
* hit, by the source's call.

C=CCOC(=O)C(=O)/C=C/c1ccc2c(c1)Cc1ccccc1-2 was read as p97 ATPase inh 6.3, PP1 counter 21.4*, RBBP9 inhibitor -5.3, PKD1 kinase inh 3.0, Hsp70 act -0.1, PP5 inh 2.0, PP1 inh confirm 17.7* and PP5 counter 0.4.
For O=C(O)C1C2CCC(O2)C1C(=O)Nc1ccc(Cl)cc1F (stereo unspecified) the results were PP1 counter 67.0*, PP5 inh 69.2*, PP1 inh confirm 25.8* and PP5 counter 33.5*.
Screening COc1cnc(-c2ccccn2)nc1Sc1cccc(Cl)c1 returned p97 ATPase inh 0.6, PP1 counter 32.6*, RBBP9 inhibitor -9.6, PKD1 kinase inh -3.2, Hsp70 act -0.2, PP5 inh 8.3, PP1 inh confirm 50.3* and PP5 counter -1.4.
`C=CCNC(=S)N1CCN(c2cc3c(cc2F)c(=O)c(C(=O)O)cn3CC)CC1` gave PP1 counter 19.7*, PP5 inh 1.1, PP1 inh confirm 8.5 and PP5 counter -4.3.
For O=C(COc1ccc(/C=N/NC(=O)c2ccncc2)cc1)Nc1ccc([N+](=O)[O-])cc1 the results were PP1 counter -3.1 and PP5 inh 1.0.
For CCOC(=O)c1ccc(NCc2cccnc2)cc1 the results were PP1 counter -3.4 and PP5 inh 1.4.
`O=C(O)CCC(=O)N1CCc2cc(S(=O)(=O)N(CCc3ccccc3)Cc3ccccc3)ccc21` gave p97 ATPase inh -2.2, PP1 counter 19.9*, RBBP9 inhibitor 0.3, PKD1 kinase inh -0.5, Hsp70 act -0.3, PP5 inh 4.4, PP1 inh confirm 15.2* and PP5 counter -4.1.
Screening N#Cc1c(C(F)(F)F)cc(-c2ccccc2Cl)[nH]c1=O returned p97 ATPase inh -0.8, PP1 counter -0.1, RBBP9 inhibitor -1.7, PKD1 kinase inh -10.3, Hsp70 act -0.2 and PP5 inh 2.2.
Screening COc1cc(NC(=O)c2sc3ncn(CC(=O)N4CCC(C)CC4)c(=O)c3c2C)cc(OC)c1OC returned PP1 counter 8.6 and PP5 inh 1.2.
O=C(O)C1C2CCC(O2)C1C(=O)Nc1ccc(OC(F)F)cc1 (stereo unspecified) was read as PP1 counter 68.3*, PP5 inh 68.4*, PP1 inh confirm 11.8 and PP5 counter 26.4*.
`COCCN(C(=O)COC(=O)Cc1ccc(Cl)cc1Cl)c1c(N)n(Cc2ccccc2)c(=O)[nH]c1=O` gave PP1 counter 81.5*, PP5 inh -1.2, PP1 inh confirm -1.5 and PP5 counter -1.0.
O=C(CCS(=O)(=O)c1ccc(F)cc1)Nc1nc(-c2ccccn2)cs1 was read as PP1 counter 21.3*, PP5 inh 2.0, PP1 inh confirm 44.0* and PP5 counter -1.5.
For COc1ccc(C2C(C(=O)c3ccc(C)o3)=C(O)C(=O)N2Cc2cccnc2)cc1OC (stereo unspecified) the results were PP1 counter -2.3 and PP5 inh -0.4.
CC[C@@H](C)[C@H](CNC)NC[C@@H](Cc1cccc2ccccc12)NCCc1cccc(C(F)(F)F)c1 was read as PP1 counter 24.6*, PP5 inh 4.9, PP1 inh confirm -10.7 and PP5 counter 4.3.
Cc1ccc2nc(-c3ccc(SCC(=O)Nc4nnc(C)s4)nc3)[nH]c2c1 was read as p97 ATPase inh -0.4, PP1 counter 19.8*, RBBP9 inhibitor -17.0, PKD1 kinase inh 11.0, Hsp70 act -0.1, PP5 inh 2.1, PP1 inh confirm 25.4* and PP5 counter -1.6.
C#CCNC(=O)C1=C[C@H](c2ccc(Br)cc2)C[C@H](OCCCCO)O1 was read as p97 ATPase inh 6.6, PP1 counter 0.6, RBBP9 inhibitor 0.8, PKD1 kinase inh 9.4, Hsp70 act 0.0 and PP5 inh 1.7.
Screening COc1ccc(-n2nnnc2-c2cn(C)nc2C(F)(F)F)cc1 returned p97 ATPase inh -8.2, PP1 counter 4.6, RBBP9 inhibitor -10.1, PKD1 kinase inh -0.4, Hsp70 act -0.2 and PP5 inh -1.6.
O=C(Cc1cccs1)NC(c1ccccc1)c1ccccc1 was read as p97 ATPase inh -2.0, PP1 counter -1.6, RBBP9 inhibitor -2.8, PKD1 kinase inh -0.5, Hsp70 act 0.1 and PP5 inh 1.6.
For CC1(C)CC(=O)c2c(O)cc(OCC(=O)N3CCN(c4ccccc4)CC3)cc2O1 the results were PP1 counter 19.6*, PP5 inh 2.8, PP1 inh confirm -2.3 and PP5 counter -5.1.
`CCn1c(=O)c(C(=O)NNC(=O)c2ccccc2Cl)c(O)c2ccccc21` gave PP1 counter 19.1*, PP5 inh 1.4, PP1 inh confirm 13.9 and PP5 counter -2.3.
For Cc1cc(NC(=O)c2cccnc2)ccc1Br the results were PP1 counter 1.5 and PP5 inh 6.5.
For O=C1CC(N2CCN(c3ccc(F)cc3)CC2)C(=O)N1c1ccc2c(c1)OCO2 (stereo unspecified) the results were p97 ATPase inh 2.2, PP1 counter 2.6, RBBP9 inhibitor -8.7, PKD1 kinase inh -1.1, Hsp70 act -0.2 and PP5 inh 1.0.
For Cc1c(Cl)cccc1NC(=O)C1CCN(S(C)(=O)=O)CC1 the results were p97 ATPase inh -6.0, PP1 counter -5.4, RBBP9 inhibitor -6.1, PKD1 kinase inh -7.1, Hsp70 act -0.2 and PP5 inh -1.7.
FC(F)(F)c1ccccc1-n1ccnc1 was read as PP1 counter -3.4 and PP5 inh 3.2.
Screening O=C(OCC(=O)N1CCN(C(=O)c2ccco2)CC1)c1cc(-c2cccc(Br)c2)nc2ccccc12 returned p97 ATPase inh 0.2, PP1 counter 5.8, RBBP9 inhibitor -14.5, PKD1 kinase inh 10.7, Hsp70 act 0.3 and PP5 inh 3.6.
`COc1ccc(CC(=O)Nc2c3c(nn2-c2ccccc2C)CS(=O)C3)cc1` (stereo unspecified) gave p97 ATPase inh -4.1, PP1 counter 21.9*, RBBP9 inhibitor -9.7, PKD1 kinase inh -3.2, Hsp70 act -0.1, PP5 inh -0.1, PP1 inh confirm 0.5 and PP5 counter -1.1.
CC(C)Oc1ccc(C(=O)Nc2ccc(N3CCCC3)cc2)cc1 was read as p97 ATPase inh 3.1, PP1 counter 13.0, RBBP9 inhibitor -4.9, PKD1 kinase inh 4.1, Hsp70 act -0.3 and PP5 inh 2.8.
`Cc1cc(C(=O)O)cc(S(=O)(=O)Nc2ccccc2C(=O)NC(C)c2ccccc2)c1C` (stereo unspecified) gave PP1 counter 0.8 and PP5 inh 1.2.
For COC(=O)c1cc(OC)c(OC)cc1NC(=S)N1CCN(c2ccccn2)CC1 the results were p97 ATPase inh 1.9, PP1 counter 1.7, RBBP9 inhibitor 3.5, PKD1 kinase inh 0.9, Hsp70 act -0.2 and PP5 inh -1.9.

High-throughput results deposited in PubChem BioAssay by several laboratories.
